# According to ChEMBL document CHEMBL2157863, “Synthesis and evaluation of novologues as C-terminal Hsp90 inhibitors with cytoprotective activity against sensory neuron glucotoxicity” (J Med Chem, 2012):
# Activity calls are given as the source filed them. The rule behind the calls is not given here.
# Legend:
# [1] = Cytoprotective activity against glucotoxicity in Sprague-Dawley rat DRG neurons assessed as cell viability at 1 uM by calcein-AM assay; format: functional; settings: DRG neuron, read-out: Activity
# Outline: (§1)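 Dorsal root ganglion neurons came from embryonic day 15–18 Sprague Dawley rats. They were trypsin-dissociated and grown on collagen in Neurobasal medium with 25 mM glucose, B-27 and 50 ng/ml NGF. Fluorodeoxyuridine and cytosine arabinoside were given for 2 days. On day 3, neurons received compound plus 20 mM excess glucose (45 mM total) for 4 h. Viability was read with 2 μM calcein AM, 30 min at 37°C, ex 485/em 520 nm, normalized to well protein.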
# Nucleic Acid [2] = experiment: Activation of human HSP70 promoter transfected in rat 50B11 cells at 1 uM after 16 hrs by luciferase reporter gene assay; format: cell-based
# Outline: (§2)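 50B11 immortalized sensory neurons were grown in DMEM with 25 mM glucose, 10% FCS and 5 μg/ml blasticidin. They were lipofected with a luciferase reporter driven by the human Hsp70 promoter, which carries two heat shock elements. Cells were re-seeded after 24 h and exposed to compound for 16 h. Luciferase in lysates was normalized to total protein per well, with triplicate wells in at least three experiments.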
# [3] = Cytoprotective activity against glucotoxicity in Sprague-Dawley rat DRG neurons assessed as cell viability by calcein-AM assay; format: functional; settings: DRG neuron; outline: as §1
# Nucleic Acid [4] = experiment: Activation of human HSP70 promoter transfected in rat 50B11 cells at 10 to 1000 nM after 16 hrs by luciferase reporter gene assay; format: cell-based; outline: as §2
# DRG neuron = experiment: Induction of HSP70 protein expression in Sprague-Dawley rat DRG neurons at 10 to 1000 nM; format: functional
# Outline: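 Rat embryonic DRG neurons were preincubated overnight with 10–1000 nM compound or DMSO, then exposed to 4 h hyperglycemia. Hsp70 and β-actin were measured by immunoblot. Band intensity of Hsp70 was normalized to β-actin and expressed as fold of control.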
# [5] = target: T1, Heat shock protein HSP90 (Homo sapiens) (UniProt P07900+P08238); experiment: Inhibition of HSP90 in human MCF7 cells assessed as degradation of Her2 up to 5 uM after 24 hrs by immunoblot analysis; format: cell-based
# Outline: (§3)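 MCF7 cells were exposed to compound for 24 h. Lysates were immunoblotted for the Hsp90 clients Her2, Raf and Akt, with β-actin as loading control. Geldanamycin at 500 nM served as the positive control for client degradation.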
# [6] = target: T1, Heat shock protein HSP90 (Homo sapiens); experiment: Inhibition of HSP90 in human MCF7 cells assessed as degradation of Raf up to 5 uM after 24 hrs by immunoblot analysis; format: cell-based; outline: as §3
# [7] = target: T1, Heat shock protein HSP90 (Homo sapiens); experiment: Inhibition of HSP90 in human MCF7 cells assessed as degradation of Akt up to 5 uM after 24 hrs by immunoblot analysis; format: cell-based; outline: as §3
# [8] = Ratio of KU-32 ED50 to compound ED50 for cytoprotective activity against glucotoxicity in Sprague-Dawley rat DRG neurons; format: functional, DRG neuron
Compound,viability at 1 µM [1] [%],further results
CO[C@@H]1[C@@H](O)[C@@H](O)[C@H](Oc2ccc(C3CC=CCC3NC(C)=O)c(-c3cccc(C(F)(F)F)c3)c2)OC1(C)C (mixture of isomers),69,–
COc1cccc(-c2cc(O[C@@H]3OC(C)(C)[C@H](OC)[C@@H](O)[C@H]3O)ccc2CCNC(C)=O)c1,78,–
COc1ccccc1-c1cc(O[C@@H]2OC(C)(C)[C@H](OC)[C@@H](O)[C@H]2O)ccc1CCNC(C)=O,92,Activity (Nucleic Acid [2]): Active
CO[C@@H]1[C@@H](O)[C@@H](O)[C@H](Oc2ccc(CCNC(C)=O)c(-c3ccc(C(F)(F)F)cc3)c2)OC1(C)C,74,–
CO[C@@H]1[C@@H](O)[C@@H](O)[C@H](Oc2ccc(CCNC(C)=O)c(-c3ccccc3)c2)OC1(C)C,76,–
CO[C@@H]1[C@@H](O)[C@@H](O)[C@H](Oc2ccc(CCNC(C)=O)c(-c3cccnc3)c2)OC1(C)C,61,–
CO[C@@H]1[C@@H](O)[C@@H](O)[C@H](Oc2ccc3cc(NC(C)=O)c(=O)oc3c2C)OC1(C)C,86,EC50 [3]: 240 nM; Activity (Nucleic Acid [4]): Active; Activity (DRG neuron): Active
CO[C@@H]1[C@@H](O)[C@@H](O)[C@H](Oc2ccc(CCNC(C)=O)c(-c3ccccc3Cl)c2)OC1(C)C,71,–
CO[C@@H]1[C@@H](O)[C@@H](O)[C@H](Oc2ccc(CCNC(C)=O)c(-c3ccc4c(c3)OCO4)c2)OC1(C)C,83,EC50 [3]: 18.4 nM; Activity (Nucleic Acid [4]): inactive; Activity (DRG neuron): inactive
CO[C@@H]1[C@@H](O)[C@@H](O)[C@H](Oc2ccc(CCNC(C)=O)c(-c3cccc(Cl)c3)c2)OC1(C)C,90,–
CO[C@@H]1[C@@H](O)[C@@H](O)[C@H](Oc2ccc(C3CC=CCC3NC(C)=O)c(-c3cccc(F)c3)c2)OC1(C)C (mixture of isomers),78,–
CO[C@@H]1[C@@H](O)[C@@H](O)[C@H](Oc2ccc(CCNC(C)=O)c(-c3ccc(O)cc3)c2)OC1(C)C,67,–
CO[C@@H]1[C@@H](O)[C@@H](O)[C@H](Oc2ccc(CCNC(C)=O)c(-c3cccc(C(F)(F)F)c3)c2)OC1(C)C,83,EC50 [3]: 188 nM
CO[C@@H]1[C@@H](O)[C@@H](O)[C@H](Oc2ccc(CCNC(C)=O)c(-c3cccc(C)c3)c2)OC1(C)C,82,–
CO[C@@H]1[C@@H](O)[C@@H](O)[C@H](Oc2ccc(CCNC(C)=O)c(-c3ccncc3)c2)OC1(C)C,81,–
CO[C@@H]1[C@@H](O)[C@@H](O)[C@H](Oc2ccc(CCNC(C)=O)c(-c3cccc(CN4CCOCC4)c3)c2)OC1(C)C,83,–
CO[C@@H]1[C@@H](O)[C@@H](O)[C@H](Oc2ccc(CCNC(C)=O)c(-c3ccccc3SC)c2)OC1(C)C,83,EC50 [3]: 384 nM
CO[C@@H]1[C@@H](O)[C@@H](O)[C@H](Oc2ccc(CCNC(C)=O)c(-c3cccc(F)c3)c2)OC1(C)C [CEMDOMESPIB],95,EC50 [3]: 13 nM; Activity (Nucleic Acid [4]): Active; Activity (DRG neuron): Active; inhibition [5]: inactive; inhibition [6]: inactive; inhibition [7]: inactive; Ratio ED50 [8]: 14
CO[C@@H]1[C@@H](O)[C@@H](O)[C@H](Oc2ccc(CCNC(C)=O)c(-c3ccc(F)cc3)c2)OC1(C)C,75,–
